Screens: PubChem BioAssay, Sanford-Burnham Center for Chemical Genomics
Gli-Sufu antag = Gli-Sufu pathway antagonists, primary screen, luciferase luminescence, Sufu-KO-LIGHT cells, uHTS. Sufu-KO-LIGHT fibroblasts, Gli luciferase reporter luminescence. inhibition, % at 5 µM. 340,000 tested, 0.74% active. AID 588413, 2011;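 active means inhibition above about 55%, limit read from the data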;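 further: 0% = DMSO-treated cells and 100% = wells with medium but no cells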
697 NFkB inh = inhibitors of PMA/ionomycin-induced NF-kB reporter, 697 cells, primary screen, B-cell NF-kB inhibitor project, cell-based, luminescence, uHTS; 697 B-cell NF-kB luciferase reporter, 16 h; inhibition, % at 4 µM; 330,000 tested, 0.33% active; AID 435022, 2010; in the data active means inhibition above about 35%
Jurkat NFkB inh = inhibitors of induced NF-kB luciferase reporter, primary screen, TCR NF-kB activation inhibitor project, cell-based, luminescence, uHTS; inhibition, % at 4 µM; Jurkat, PMA/ionomycin-induced NF-kB luciferase reporter; AID 435003, 2010; 330,000 tested, 0.53% active; in the data active means inhibition above about 50%
iPSC survival up = enhancers of single-cell hiPSC survival, primary screen, ATPlite luminescence; 100% = ROCK inhibitor wells, 0% = DMSO; survival enhancement, % at 20 µM; 360,000 tested, 0.044% active; in the data active means survival enhancement above about 18%;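 further: cells exposed to compounds for 16 hours before the ATP read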
Lipid droplet = inhibitors of hepatocyte lipid droplet formation, primary screen, imaging, high-throughput imaging, BODIPY stain; inhibition, % at 6.5 µM; AID 1656, 2009; 240,000 tested, 0.4% active; AML12 mouse hepatocytes, oleate lipid droplets;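 active means lipid droplet intensity inhibited by at least 50%, with more than 500 cells counted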
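Assay system: AML12 mouse liver cells | Compound dosing: One dose, 6.5 µM compound | Read-out basis: Droplet intensity reduction, % inhibition | Measured by: Fluorescence imaging, 20x objective, two fields per well | Schedule: Overnight treatment with compound plus oleate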
H9c2 TAG inh = inhibitors of triacylglycerol accumulation, primary screen, cell-based, uHTS, fluorescence, H9c2 | H9c2 cells, Nile Red lipid (TAG) fluorescence; cells loaded with 200 µM oleic acid | inhibition, % at 12.5 µM | 230,000 tested, 0.66% active | AID 651582, 2012;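 active means pattern-corrected inhibition of lipid staining of at least 50% with the nuclear-stain viability signal not falling by more than 50%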;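 further: 0% = DMSO wells and 100% = triacsin C control wells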
Gli antag conf = Gli-SUFU pathway antagonists, confirmation, single concentration, luciferase luminescence, Sufu-KO-LIGHT cells; shares compounds with Gli-Sufu antag; Gli luciferase reporter; inhibition, % at 5 µM; 2,500 tested, 40% active; AID 602428, 2012;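 active means mean inhibition at 5 µM reaching about 45%, limit read from the data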;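 further: plate controls were DMSO-treated cells for no effect and wells lacking cells for full effect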
Gli cytotox = cytotoxicity in Sufu-KO-LIGHT cells, confirmation, cytotoxicity control for Gli-SUFU antagonist project, cell-based, ATP luminescence, single concentration; shares compounds with Gli-Sufu antag; cytotoxicity, % at 5 µM; 2,500 tested, 32% active;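 active means mean cytotoxicity at 5 µM above about 25%, limit read from the data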;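 further: cells exposed to compound overnight for roughly 16 to 18 hours; plate controls were DMSO wells with cells for no effect and medium without cells for full effect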
Wnt3a counter = Wnt3a reporter signal inhibition, confirmation, counter-screen for Gli-SUFU antagonist project, Wnt-LIGHT cells, luminescence, single concentration. shares compounds with Gli-Sufu antag. Wnt3a-driven luciferase reporter. inhibition, % at 6.25 µM. 2,500 tested, 20% active;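 active means mean inhibition above about 25%, limit read from the data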
An asterisk follows results filed as active; x = no result shown. A selection: hits, their analogues and other compounds. The true share with any hit is near 1.8%.

SMILES | Gli-Sufu antag | 697 NFkB inh | Jurkat NFkB inh | iPSC survival up | Lipid droplet | H9c2 TAG inh | Gli antag conf | Gli cytotox | Wnt3a counter
CCN(CC)S(=O)(=O)c1ccc(N/N=C/c2cccnc2)nc1 | -2 | 27 | -4 | -1 | -1 | 9 | x | x | x
CC1(C(=O)OCC(=O)Nc2ccc3ccccc3c2)CC1(Cl)Cl (stereo not drawn) | -6 | -19 | -14 | -1 | 15 | 35 | x | x | x
COCCNC(=O)c1ccc(N2CC3CC(C2)c2cccc(=O)n2C3)c(NC(=O)c2ccc(Br)o2)c1 (stereo not drawn) | -7 | -40 | -7 | 0 | 0 | x | x | x | x
CC(=NNc1nc2ccccc2s1)c1ccncn1 | 52 | x | x | -2 | x | 64* | 71* | 42* | 21
Cc1c(C(C)C)c(=O)n(-c2ccc(S(=O)(=O)NCc3ccccc3)cc2)n1C | 71* | -9 | 47 | 1 | -7 | -3 | 63* | 23 | 6
Cc1ccc(C(=O)Nc2sc3c(c2C#N)CCCCC3)cc1C | -96 | -156 | -143 | -2 | -20 | 10 | x | x | x
CC1(C(=O)NCc2ccc(Cl)cc2)CCN1C(=O)c1cccc(F)c1 (stereo not drawn) | x | x | x | -2 | x | -8 | x | x | x
O=C(O)C1CCCCC1C(=O)NCc1ccc(Cl)c(Cl)c1 (stereo not drawn) | -8 | 9 | 1 | -2 | 2 | -19 | x | x | x
Cc1cc(C)c2oc(C(=O)N3CCN(Cc4ccccc4)CC3)cc(=O)c2c1 | 8 | -14 | -12 | -1 | -36 | x | x | x | x
Cc1ccc2[nH]c(=O)c(COC(=O)c3cccs3)cc2c1 | 4 | 21 | -1 | 1 | 9 | x | x | x | x
Cn1cc(S(=O)(=O)N2CCc3ccccc32)cc1C(=O)NC(C)(C)C | 61* | 19 | 37 | -2 | -45 | -36 | 58* | 35* | 13
O=C(Nc1cc(Cl)ccc1Cl)N1CCN(C(=O)Nc2cc(Cl)ccc2Cl)CC1 | 22 | x | x | 4 | x | 10 | x | x | x
Fc1cc(F)cc(NC(=S)Nc2ccccc2N2CCOCC2)c1 | 9 | -8 | -16 | 0 | -9 | -7 | x | x | x
CCOC(=O)C1(CCOc2ccccc2)CCN(Cc2cc(OC)c3c(c2)OCO3)CC1 | 54 | -13 | 27 | -2 | -2 | -25 | 16 | 9 | -20
CSc1cccc(NS(=O)(=O)c2ccc3c(c2)CCN3C(C)=O)c1 | 71* | 7 | 33 | -1 | x | x | 60* | 30* | 27*
COc1ccc(-c2nc(CCl)cs2)cc1OC | 60* | -7 | -24 | 0 | 5 | 17 | 10 | 16 | -15
C[C@]12CC[C@@H]3c4ccc(OC(=O)c5ccccc5)cc4CC[C@H]3[C@@H]1CC[C@@H]2O | -12 | 8 | 15 | -2 | x | -6 | x | x | x
CN1CCN(c2ccccc2/C=N/NC(=O)c2cccnc2)CC1 | 66* | -31 | -27 | 0 | 2 | -7 | 26 | 9 | 4
COc1cc(C2C3=C(COC3=O)Oc3cc4c(cc32)OCO4)cc(OC)c1O (stereo not drawn) | 50 | x | x | 2 | x | 32 | 67* | 64* | 12
CCCCCn1c(CN2CCN(c3cc(Cl)ccc3C)CC2)nc2c1c(=O)[nH]c(=O)n2C | 54 | -9 | 13 | 5 | x | x | 26 | 23 | -29
O=C(Nc1ccccc1F)C1CCN(C(=O)NCc2ccccc2)CC1 | -11 | 11 | -13 | 0 | 0 | x | x | x | x
C=C(C)CNC(=O)c1ccc2nc(Cc3ccc(OC)cc3)oc2c1 | -66 | -131 | -92 | 1 | 0 | -8 | x | x | x
CN(C)S(=O)(=O)c1ccc2oc(SCC(=O)c3c(N)n(C4CC4)c(=O)[nH]c3=O)nc2c1 | -2 | -18 | 7 | 0 | x | -23 | x | x | x
O=C(O)CN1C(=O)/C(=C2\C(=O)N(Cc3ccccc3Cl)c3ccccc32)SC1=S | 57* | x | x | 0 | -20 | x | 11 | 7 | 20
O=C(Nc1ccc(Cl)cc1)C1CCN(C(=O)NC2CCCCC2)CC1 | 11 | -16 | -13 | 4 | x | -7 | x | x | x
SMILES | Gli-Sufu antag | 697 NFkB inh | Jurkat NFkB inh | iPSC survival up | Lipid droplet | H9c2 TAG inh | Gli antag conf | Gli cytotox | Wnt3a counter
O=C(COC(=O)c1cccc(Br)c1)NCCC1=CCCCC1 | 8 | 3 | -7 | -1 | 14 | -8 | x | x | x
C[C@H](NC(=O)[C@@H]1CCC(=O)N1Cc1ccco1)c1ccccc1 | 68* | 10 | 9 | 2 | 25 | x | 12 | -9 | -3
CN1CCN(C(=O)c2cccc(-c3cc(O)c4ncccc4c3)c2)CC1 | 15 | -13 | -10 | -1 | x | x | x | x | x
COc1ccc2nc(NC(=S)NC(=O)c3ccco3)sc2c1 | -52 | -183 | -77 | -6 | 12 | x | x | x | x
Cc1ccc(CC2SC(=Nc3ccccc3)N(c3ccccc3)C2=O)cc1 (stereo not drawn) | 58* | 10 | -2 | -1 | x | x | 19 | 9 | -13
COc1ccc(-c2cc(C)no2)cc1S(=O)(=O)NCC(C)c1ccccc1 (stereo not drawn) | 76* | -7 | -11 | -1 | 0 | x | 27 | 7 | -39
COCCn1c(=O)[nH]c(=O)c2cc(C(=O)c3cc(Cl)ccc3O)cnc21 | 0 | 14 | 9 | -1 | 21 | 8 | x | x | x
N#Cc1c(Nc2cccc(F)c2)sc2c(O)cc(=O)[nH]c12 | -3 | -3 | -10 | 0 | 2 | x | x | x | x
Cc1c(C(C)C)c(=O)n(-c2ccc(S(=O)(=O)NC3CCCCC3)cc2)n1C | 68* | -42 | 33 | 0 | 2 | x | 60* | 25* | -4
CCOCCCn1c(SCc2nc3ccccc3s2)nc2ccccc2c1=O | 54 | -82 | -29 | -1 | -31 | -11 | 30 | 16 | -145
CCc1[nH]c(=O)c(C#N)c2c1CCCC2 | 51 | 18 | 5 | 0 | -1 | 4 | 17 | 4 | 3
O=S(=O)(c1ccc2c(c1)nc(COc1ccc(Cl)cc1)n2CC1CCCO1)N1CCOCC1 (stereo not drawn) | 60* | -23 | 1 | 1 | x | 6 | 45* | 9 | 33*
